Source: PubChem
Hits are enriched below; roughly 1.8% of the tested compounds scored in any of these assays.
Lipid droplet: inhibitors of hepatocyte lipid droplet formation, primary screen, imaging, high-throughput imaging, BODIPY stain. AML12 mouse hepatocytes, oleate lipid droplets. inhibition, % at 6.5 µM. AID 1656, 2009. 240,000 tested, 0.4% active;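 active = lipid droplet intensity inhibited by at least 50%, with more than 500 cells counted; inconclusive = wells with under 300 cells, treated as cytotoxic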
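Test system: AML12 hepatocytes (mouse); reagent: oleate loading, 100 µM; dosing: one dose, 6.5 µM compound; incubation: overnight exposure; signal: fluorescence imaging, 20x objective, two fields per well; read-out basis: % inhibition of corrected integrated BODIPY droplet signal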
697 NFkB inh: inhibitors of PMA/ionomycin-induced NF-kB reporter, 697 cells, primary screen, B-cell NF-kB inhibitor project, cell-based, luminescence, uHTS; 697 B-cell NF-kB luciferase reporter, 16 h; inhibition, % at 4 µM; 330,000 tested, 0.33% active; AID 435022, 2010; in the data active = inhibition above about 35%
Gli-Sufu block: Gli-Sufu pathway antagonists, primary screen, luciferase luminescence, Sufu-KO-LIGHT cells, uHTS; AID 588413, 2011; inhibition, % at 5 µM; Sufu-KO-LIGHT fibroblasts, Gli luciferase reporter luminescence; 340,000 tested, 0.74% active;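 active = inhibition above about 55%, limit read from the data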;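 note: 0% = DMSO-treated cells and 100% = wells with medium but no cells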
Jurkat NFkB inh: inhibitors of induced NF-kB luciferase reporter, primary screen, TCR NF-kB activation inhibitor project, cell-based, luminescence, uHTS; Jurkat, PMA/ionomycin-induced NF-kB luciferase reporter; inhibition, % at 4 µM; 330,000 tested, 0.53% active; AID 435003, 2010; in the data active = inhibition above about 50%
TAG inh: inhibitors of triacylglycerol accumulation, primary screen, cell-based, uHTS, fluorescence, H9c2; inhibition, % at 12.5 µM; 230,000 tested, 0.66% active; H9c2 cells, Nile Red lipid (TAG) fluorescence; cells loaded with 200 µM oleic acid; AID 651582, 2012;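 active = pattern-corrected inhibition of lipid staining of at least 50% with the nuclear-stain viability signal not falling by more than 50%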;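 note: 0% = DMSO wells and 100% = triacsin C control wells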
iPSC survival up: enhancers of single-cell hiPSC survival, primary screen, ATPlite luminescence. 100% = ROCK inhibitor wells, 0% = DMSO. survival enhancement, % at 20 µM. 360,000 tested, 0.044% active. AID 602274, 2012; in the data active = survival enhancement above about 18%;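 note: cells exposed to compounds for 16 hours before the ATP read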
Jurkat NFkB conf: PMA/ionomycin-induced NF-kB reporter inhibitors, Jurkat retest, confirmation, T-cell NF-kB inhibitor project, cell-based, luminescence, single concentration. shares compounds with Jurkat NFkB inh. inhibition, % at 4 µM. AID 435020, 2010. Jurkat NF-kB luciferase, 16 h. 2,700 tested, 27% active;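 active = inhibition reaching about 45% at 4 µM in either replicate, limit read from the data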;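 note: plate controls were PMA/ionomycin stimulated DMSO wells for no effect and unstimulated DMSO wells for full effect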
Starred values were filed as active, the others as inactive; ? = inconclusive; . = not tested or not shown.

SMILES | Lipid droplet | 697 NFkB inh | Gli-Sufu block | Jurkat NFkB inh | TAG inh | iPSC survival up | Jurkat NFkB conf
Cn1nc([N+](=O)[O-])nc1Sc1nnc(-c2ccccc2)o1 | ? | -164.8 | 45.6 | 73.6* | 23.4 | -4.1 | 69.7*
Cc1ccc(S(=O)(=O)NCC2CCCO2)cc1 (stereo unspecified) | 4.2 | 0.5 | . | -4.6 | -11.9 | 0.2 | .
COc1cc(N/N=C/c2ccc(N(C)C)cc2)ncn1 | 1.6 | -233.7 | -147.5 | -155.2 | 15.3 | -5.0 | -92.9
O=C(Nc1ccc(S(=O)(=O)N2CCCCC2)cc1)c1ccc(CN2CCc3ccccc3C2)cc1 | . | 10.3 | -6.2 | 79.7* | 16.2 | -2.9 | 77.7*
COc1ccccc1CNC(=O)c1csc(Cc2ccc(Cl)cc2)n1 | . | 0.5 | . | 71.0* | -32.7 | 2.4 | 18.1
CC1=C/C(=N\OS(=O)(=O)c2ccccc2)C(C)=CC1=O | -77.1 | -13.2 | 2.7 | 50.6* | 17.6 | -4.8 | 27.6
Cc1cc(C)cc(Cn2c3ccc(NC(=O)NCCc4cccs4)cc3c(=O)n2C)c1 | . | . | . | . | 1.8 | -2.0 | .
O=C(Nc1ccc2c(c1)CCC2)c1cccc(OC(F)F)c1 | . | -189.0 | -76.7 | -193.2 | -5.3 | 0.3 | -107.8
C[C@@]12C(=O)Nc3cc(Cl)ccc3C(=O)N1[C@H]1c3cc(Cl)ccc3OC[C@@H]1[C@@H]2c1ccccc1 | . | 6.2 | 4.0 | 2.4 | 25.5 | -1.2 | .
C#CCN(C[C@@H]1[C@@H](OC(=O)NCc2ccc(OC)c(OC)c2)[C@@H](OC(=O)NCc2ccc(OC)c(OC)c2)CN(C(=O)OC(C)C)N1C(=O)OC(C)C)S(=O)(=O)c1ccc(C)cc1 | . | . | . | . | 5.5 | -2.1 | .
COc1cc(/C=N/N(c2ccccc2)c2ccccc2)ccc1O | 13.5 | -1.9 | -13.4 | 1.7 | -7.3 | -0.4 | .
CCN(CC)c1ccc(/C=C/c2ccc3ccc(OC)cc3[n+]2CC)cc1 | -176.3 | 29.5 | 84.3* | 93.5* | . | -0.4 | 70.0*
O=C(Nc1ccc2c(c1)CCC2)c1cccs1 | 1.8 | -145.1 | -53.1 | -176.4 | 4.7 | -0.6 | -107.8
N/C(=N\OC(=O)COc1ccc2ccccc2c1Br)c1ccncc1 | 4.7 | -22.4 | . | -19.6 | . | . | .
COc1cccc(NC(=O)N2CCCC(C(=O)Nc3ccccc3OC)C2)c1 (stereo unspecified) | . | -6.0 | 4.6 | -0.5 | 1.0 | 3.6 | .
Cc1ccccc1CNC(=O)c1ccccc1SCC(=O)NCc1ccco1 | . | 17.8 | -1.8 | 12.9 | 8.3 | -0.4 | .
O=C(CN1C(=O)C2CC=CCC2C1=O)Nc1nc2ccccc2s1 (stereo unspecified) | 16.6 | 18.7 | -0.7 | -10.9 | 14.7 | 0.6 | .
CCN(CC)S(=O)(=O)c1ccc(NC(=S)Nc2ccc(F)cc2)cc1 | . | -4.9 | 4.4 | 8.3 | . | 0.3 | .
CCc1cc2cc(C(=O)Nc3ccc(F)cc3)sc2s1 | 12.5 | 6.2 | -72.1 | -47.9 | 0.8 | -1.2 | .
CC[n+]1c(/C=C/c2ccc(OC)c(OC)c2)ccc2ccccc21 | 3.3 | -150.5 | -51.4 | -152.5 | -3.9 | -0.1 | -87.8
Cc1ccc(-c2nc(-c3ccccn3)no2)cc1 | . | 25.9 | 74.9* | 69.2* | -19.9 | -3.9 | 79.2*
Cc1ccc2c(c1)sc1nc(=O)n(-c3cccc(Cl)c3)c(=O)n12 | . | -77.6 | -106.2 | -166.8 | . | 4.2 | -34.3
CC(Sc1nc2ncc(Cl)cc2[nH]1)C(=O)Nc1ccc(C(N)=O)cc1 (stereo unspecified) | . | 21.8 | -0.4 | 10.9 | 10.3 | -0.4 | .
COc1ccc(CCNc2ccc(C(=O)O)cc2[N+](=O)[O-])cc1OC | -2.3 | -15.4 | 6.5 | 6.0 | 6.6 | -0.4 | .
Cc1oc(-c2ccc(Cl)cc2)nc1CS(=O)CC(=O)NCCCN1CCCC(C)C1 (stereo unspecified) | -3.7 | -7.2 | 41.7 | 2.7 | . | -0.5 | .
SMILES | Lipid droplet | 697 NFkB inh | Gli-Sufu block | Jurkat NFkB inh | TAG inh | iPSC survival up | Jurkat NFkB conf
CC(C)CCN1CCN(C2CSCCSC2)CC1CCO (stereo unspecified) | -8.8 | 6.9 | 10.5 | 6.2 | 3.6 | -0.5 | .
COc1ccc(CCn2c(Br)nc3c2c(=O)[nH]c(=O)n3C)cc1 | . | -15.6 | 5.7 | 56.6* | . | 2.2 | 24.9
COc1cc(C(=O)N2CCN(c3ccc(C)cc3C)CC2)cc(OC)c1OC | 15.9 | -93.5 | 18.6 | 62.7* | 36.6 | -0.5 | 20.9
COc1cc(-c2noc(C)c2-c2ccc3[nH]ccc3c2)cc(OC)c1OC | . | -7.7 | 38.1 | 65.5* | 41.1 | 1.0 | 51.2*
CC1=C/C(=N\OS(=O)(=O)c2ccccc2)C(C(C)C)=CC1=O | -30.9 | . | 7.0 | . | . | -5.1 | .
COc1ccc(CC(=O)N/N=C(\C)CC(=O)Nc2ccc(N(C)C)cc2)cc1OC | -3.9 | -0.5 | -3.5 | -13.2 | . | -0.5 | .
CC(C)c1ccc2[nH]c3c(c2c1)[C@@H]1CCN2C(=O)CCC[C@H](C3)[C@H]12 | . | -55.9 | -14.9 | -39.9 | -24.8 | -0.2 | .
CN(C)S(=O)(=O)c1cccc(C(=O)Nc2ccc3c(c2)CCC3)c1 | 7.8 | -216.4 | -75.7 | -161.9 | . | -0.5 | -143.2
COc1ccc(NC(=O)CSc2cccc3cccnc23)c(OC)c1 | 4.7 | 1.1 | -6.5 | -9.0 | . | 3.0 | .
Fc1ccccc1/C=N/Nc1nc(-c2ccccn2)nc2ccccc12 | -7.7 | -23.3 | . | 61.0* | . | . | -8.0
CCO[C@H]1OC(C(=O)NCc2nc3ccccc3[nH]2)=C[C@@H](c2cn(C(C)=O)c3ccccc23)[C@@H]1CCCO | . | 9.4 | 13.9 | 0.9 | . | 0.8 | .
Cc1cccc(N2CCN(C(=O)c3ccc4[nH]c(C)c(C)c4c3)CC2)c1C | . | -36.9 | -4.1 | 56.2* | 33.9 | 4.0 | 52.5*
CCCOc1ccccc1C1CC(=O)NC2=C1C(=O)CCC2 (stereo unspecified) | . | -53.5 | 10.1 | 59.1* | 32.3 | 1.3 | 25.1
Cc1c(C(=O)NC2=NCCS2)oc2ccccc12 | 0.6 | -123.1 | -67.8 | -168.6 | . | -2.1 | -96.5
C(=N\NC1=Nc2cccc3cccc1c23)/c1ccccc1 | -0.8 | -180.9 | -77.6 | -167.4 | . | -2.0 | -111.5
Cc1[nH]n(C)c(=O)c1C(=O)c1c(-c2ccccc2Cl)noc1C | -0.2 | -10.6 | 15.9 | 0.7 | -4.6 | 0.1 | .
CCOc1ccccc1C1CC(=O)Nc2cc(OC)c(OC)c(OC)c21 (stereo unspecified) | -18.3 | 26.7 | 12.7 | -6.7 | -6.8 | -1.9 | .
